According to PubChem BioAssay AID493088 (Southern Research Specialized Biocontainment Screening …, 2011):
Activity calls are given as the source filed them.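 How the source made its calls: active means compounds blocking at least half of the virus-caused cell damage in the dose series; inactive means the rest.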

tested on: HEp-2 RSV Long CPE inhibition, luminescence; assay: inhibitors of RSV-induced HEp-2 cell death – RSV Long, synthesized compounds, set 5, dose response (AID 493088)
In short: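 system = RSV Long-infected HEp-2 cells | reagent = RSV Long, MOI 0.45 | doses = 8-point twofold dilution series, 0.39–50 µM final, 0.5% DMSO | timing = 6-day incubation of infected, compound-treated cells at 37 °C | signal = luminescence measurement of virus-induced cytopathic effect | evaluation = % CPE inhibition and IC50 | control set = cell-only and virus-only wells | repeats = triplicates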

Question: With `Cc1ncccc1NC(=O)[C@@H]1CCCN1S(=O)(=O)c1cccc2cccnc12` as the compound, how does the IC50 read?
Answer: > 50 µM (inactive)

Question: `CC(=O)c1ccccc1NC(=O)[C@@H]1CCCN1S(=O)(=O)c1cccc2cccnc12` was tested. Which IC50 did it give?
Answer: > 50 µM (inactive)

Question: For `CCOC(=O)c1ccc2[nH]c3c(c2c1)CN(C)CC3`, which IC50 is on record?
Answer: 28.4 µM

Question: Which IC50 does the source give for `COCCCNC(=O)c1ccc(Cn2c(=O)c3ccccc3n(Cc3ccc(C)cc3)c2=O)cc1` here?
Answer: 1.71 µM

Question: With `CCc1ccccc1NC(=O)[C@@H]1CCCN1S(=O)(=O)c1cccc2cccnc12` as the compound, how does the IC50 read?
Answer: 16.2 µM
